The values that follow come from ChEMBL document CHEMBL3779787, “Amorfrutin C Induces Apoptosis and Inhibits Proliferation in Colon Cancer Cells through Targeting Mitochondria” (J Nat Prod, 2016).

The test system of assay [1] is HT-29. The experiment in a line: Increase in mitochondrial oxygen consumption in human HT-29 cells measured for 20 to 60 mins by time-resolved fluorescence assay. The class given is functional, cell-based. The gist of the method: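 Oxygen-sensitive MitoXpress-Xtra probe in phenol red-free DMEM/F-12 on HT-29 seeded 80 000/well the day before; 10 min at 37 °C, compounds added, wells sealed with mineral oil. Time-resolved fluorescence at 37 °C, 90 s intervals for 150 min, background subtracted. Lifetime slope from 20 to 60 min taken relative to untreated cells; means ± SEM, n = 8.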

For assay [2], the system named is HT-29. Description: Increase in extracellular acidification rate in human HT-29 cells measured for 20 to 150 mins by time-resolved fluorescence assay relative to control. It counts as functional.
Assay [3] in a line: Antiproliferative activity against human PC3 cells assessed as cellular DNA content after 72 hrs by CyQUANT NF fluorescence assay. The class given is functional, cell-based. To be noted: PC-3, 72 h. The gist of the method: (§1)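 Cells seeded at 750 (HT-29), 250 (PC-3) or 900 (T84, MCF7) cells/well, treated next day with concentration series for 72 h (HT-29, PC-3) or 96 h (T84, MCF7). Relative cell number from cellular DNA content by fluorescent DNA-binding dye. Variable-slope fit; efficiency = maximal inhibition (100% − Bottom) vs untreated; IC50 relative to the compound's own maximal efficiency.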

In assay [4] the test system is MCF7. Description: Antiproliferative activity against human MCF7 cells assessed as cellular DNA content after 96 hrs by CyQUANT NF fluorescence assay relative to control. The class given is functional. The gist of the method:
as §1

The subject of assay [5] is T84. Description: Antiproliferative activity against human T84 cells assessed as cellular DNA content after 96 hrs by CyQUANT NF fluorescence assay. It counts as functional, cell-based. To be noted: T84, 96 h. A digest of the protocol: as §1
A short description of assay [6]: Antiproliferative activity against human PC3 cells assessed as cellular DNA content after 72 hrs by CyQUANT NF fluorescence assay relative to control. The class given is functional, PC-3. The gist of the method: as §1
Assay [7] has as its system MCF7. Description: Antiproliferative activity against human MCF7 cells assessed as cellular DNA content after 96 hrs by CyQUANT NF fluorescence assay. It counts as functional, cell-based. To be noted: MCF7, 96 h. A digest of the protocol:
as §1

In assay [8] the test system is HT-29. The experiment in a line: Antiproliferative activity against human HT-29 cells assessed as cellular DNA content after 72 hrs by CyQUANT NF fluorescence assay. The class given is functional, cell-based. To be noted: HT-29, 72 h. A digest of the protocol:
as §1

In assay [9] the test system is HT-29. The experiment in a line: Antiproliferative activity against human HT-29 cells assessed as cellular DNA content after 72 hrs by CyQUANT NF fluorescence assay relative to control. The class given is functional. The gist of the method:
as §1

Assay [10] concerns T84. The experiment in a line: Antiproliferative activity against human T84 cells assessed as cellular DNA content after 96 hrs by CyQUANT NF fluorescence assay relative to control. It counts as functional. A digest of the protocol: as §1
In assay [11] the test system is HT-29. Description: Induction of apoptosis in human HT-29 cells assessed as mitochondrial membrane depolarization after 5 mins by JC-1 dye-based fluorescence assay. The class given is functional, cell-based. A digest of the protocol:
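HT-29 (40 000 cells/well) treated with concentration series for 5 min at 37 °C, then JC-1 added for a further 10 min and washed. Red (560/590 nm) to green (485/520 nm) fluorescence ratio taken as ΔΨm; variable-slope fit for IC50; means ± SD, n = 4.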

Assay [12] concerns HT-29. Description: Induction of apoptosis in human HT-29 cells after 24 hrs by annexin V-FLUOS/propidium iodide staining-based flow cytometry. The class given is functional, cell-based. Background: Flow cytometry measures light scatter and fluorescence of single cells or particles in a stream.

The structures appear in SMILES notation. Calls of active or inactive are those of the source. The calls are words filed in the database; no cut-off is given here.

On to `N#CC(C#N)=NNc1cccc(Cl)c1` [CARBONYL CYANIDE M-CHLOROPHENYLHYDRAZONE], for which, in the assay on HT-29 [1], the outcome was Active. The “fold change (FC)” value with HT-29 [2] worked out at 3.
Regarding `CCc1c2c(nc3ccc(OC(=O)N4CCC(N5CCCCC5)CC4)cc13)-c1cc3c(c(=O)n1C2)COC(=O)[C@]3(O)CC` [IRINOTECAN], the IC50 in assay [3] is 800 nM; in the assay on T84 [5], 1200 nM; in the assay with MCF7 [7], 900 nM; in the assay on HT-29 [8], 1900 nM. Further, the Efficacy in the assay on MCF7 [4] is 82%; in [6] it was 76%; in the assay with HT-29 [9], 71%; in the assay on T84 [10] it was 82%.
Take `COC(=O)c1c(O)c(CC=C(C)C)c(OC)c(CC=C(C)C)c1CCc1ccccc1`: the result in the assay on HT-29 [11] and with HT-29 [12] was Active.
In the case of `COc1c(CC=C(C)C)c(CCc2ccccc2)c(C(=O)O)c(OC)c1CC=C(C)C`, the result with HT-29 [11] and with HT-29 [12] was Active.
Take `COc1cc([C@@H]2c3cc4c(cc3[C@@H](O[C@@H]3O[C@@H]5CO[C@@H](C)O[C@H]5[C@H](O)[C@H]3O)[C@H]3COC(=O)[C@H]23)OCO4)cc(OC)c1O` [ETOPOSIDE]: the IC50 in [3] stood at 1100 nM; with T84 [5], 3000 nM; in the assay on MCF7 [7], 800 nM; in the assay on HT-29 [8], 2200 nM. Besides, the Efficacy was 78% with MCF7 [4], 84% in assay [6], 97% in the assay on HT-29 [9] and 90% in the assay with T84 [10].
As for `O=c1[nH]cc(F)c(=O)[nH]1` [FLUOROURACIL], the IC50 in assay [3] was 4900 nM; in the assay on T84 [5], 6200 nM; with MCF7 [7], 900 nM; with HT-29 [8], 5300 nM. The Efficacy in the assay on MCF7 [4] is 80%; in assay [6] it was 80%; in the assay on HT-29 [9], 68%; in the assay on T84 [10] it was 76%.
As for `CCCCCCC1C(=O)O[C@H](C)[C@H](NC(=O)c2cccc(NC=O)c2O)C(=O)O[C@@H](C)[C@@H]1OC(=O)CC(C)C` (stereo not given in full), in the assay on HT-29 [1], the outcome was Active. Moreover, the “fold change (FC)” value in the assay with HT-29 [2] was 7.
For `COc1cc(CCc2ccccc2)c(C(=O)O)c(O)c1C/C=C(\C)CCC=C(C)C`, the IC50 in assay [3] stood at 32000 nM; in the assay on T84 [5], 13000 nM; in the assay with MCF7 [7] it was 33000 nM; in the assay on HT-29 [8], 20000 nM. Also, the Efficacy in the assay on MCF7 [4] is reported as 94%; in [6], 95%; in the assay with HT-29 [9], 98%; with T84 [10], 99%.

As usually defined, the IC50 is the concentration needed to halve the response being measured.
